The source of these data is ChEMBL document CHEMBL4118269 (J Med Chem, 2018).

In brackets after ≈: the same amount, converted by molar mass.

The target in series [1] is Lanosterol 14-alpha demethylase (Candida albicans (strain SC5314 / ATCC MYA-2876) (Yeast), UniProt P10613). Nature of the series: Inhibition of Candida albicans CYP51 assessed as reduction in [3-3H]lanosterol 14alpha-demethylation at 0.75 uM preincubated for 60 secs followed by NADPH addition measured after 60 mins by RP-HPLC analysis relative to control. Conditions: 1 h. In outline:
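C. albicans CYP51 expressed in E. coli and purified, 0.5 μM, with 1.0 μM rat NADPH-P450 reductase, dilauroylphosphatidylcholine and isocitrate dehydrogenase/isocitrate regeneration in 50 mM potassium phosphate pH 7.2, 10% glycerol, 0.1% Triton X-100. Substrate 25 μM final; inhibitor:enzyme:substrate 1.5:1:50. 37 °C, started with 100 μM NADPH. Sterols extracted with EtOAc, radio-HPLC. Triplicate, mean ± SD.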

For series [2], the target named is Lanosterol 14-alpha demethylase (Aspergillus) (UniProt B8NUK6+Q9P8R0+G4WW85). Nature of the series: Inhibition of Aspergillus fumigatus CYP51 assessed as reduction in [3-3H]eburicol 14alpha-demethylation at 0.75 uM preincubated for 60 secs followed by NADPH addition measured after 60 mins by RP-HPLC analysis relative to control. A digest of the protocol: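 E. coli-expressed, purified CYP51 (0.5 μM) with rat NADPH-P450 reductase (1.0 μM), 100 μM dilauroylphosphatidylcholine, isocitrate dehydrogenase/isocitrate NADPH regeneration, in 50 mM K phosphate pH 7.2 with 10% glycerol and 0.1% Triton X-100. [3-3H]eburicol 25 μM final, inhibitor 0.75 μM final (1.5:1:50 inhibitor:enzyme:substrate), 37 °C. Started with 100 μM NADPH, 60 min, EtOAc extraction, radio-HPLC. Percent inhibition, triplicate, mean ± SD.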

The nature of series [3]: Lipophilicity, log P of the compound. The conditions noted are these: octanol/water. In kind it is physicochemical.
For series [4], the target named is T1, Lanosterol 14-alpha demethylase (Aspergillus, UniProt B8NUK6+G4WW85+Q9P8R0).
T1 sequence (B8NUK6 whole entry): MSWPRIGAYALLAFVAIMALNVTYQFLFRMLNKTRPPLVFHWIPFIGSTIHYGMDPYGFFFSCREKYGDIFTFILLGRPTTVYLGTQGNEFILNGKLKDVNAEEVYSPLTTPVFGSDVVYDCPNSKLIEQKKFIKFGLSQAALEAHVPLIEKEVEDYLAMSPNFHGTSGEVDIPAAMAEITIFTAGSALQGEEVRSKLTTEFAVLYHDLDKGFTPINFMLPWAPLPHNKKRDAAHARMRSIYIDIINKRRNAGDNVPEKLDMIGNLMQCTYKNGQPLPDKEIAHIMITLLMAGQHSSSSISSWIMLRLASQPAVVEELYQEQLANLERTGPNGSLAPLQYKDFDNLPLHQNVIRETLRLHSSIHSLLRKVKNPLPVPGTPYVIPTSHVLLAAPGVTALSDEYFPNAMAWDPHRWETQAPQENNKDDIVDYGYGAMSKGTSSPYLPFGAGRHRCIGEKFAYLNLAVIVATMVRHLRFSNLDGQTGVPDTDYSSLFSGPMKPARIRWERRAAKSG
T1 sequence (Q9P8R0 whole entry): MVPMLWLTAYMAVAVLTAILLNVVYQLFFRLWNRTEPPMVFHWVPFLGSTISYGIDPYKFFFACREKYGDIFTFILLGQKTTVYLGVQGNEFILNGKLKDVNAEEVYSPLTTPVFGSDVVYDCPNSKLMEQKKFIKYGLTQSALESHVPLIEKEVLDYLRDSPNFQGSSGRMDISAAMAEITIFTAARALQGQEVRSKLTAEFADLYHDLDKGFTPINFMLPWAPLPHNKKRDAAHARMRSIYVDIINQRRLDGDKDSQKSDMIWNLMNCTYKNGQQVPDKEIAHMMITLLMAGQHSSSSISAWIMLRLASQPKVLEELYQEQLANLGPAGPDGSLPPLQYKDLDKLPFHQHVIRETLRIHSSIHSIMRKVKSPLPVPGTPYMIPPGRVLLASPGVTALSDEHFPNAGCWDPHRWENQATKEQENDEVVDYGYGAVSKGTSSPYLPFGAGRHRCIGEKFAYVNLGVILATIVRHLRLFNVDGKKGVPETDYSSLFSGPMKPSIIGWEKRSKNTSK
T1 sequence (G4WW85 whole entry): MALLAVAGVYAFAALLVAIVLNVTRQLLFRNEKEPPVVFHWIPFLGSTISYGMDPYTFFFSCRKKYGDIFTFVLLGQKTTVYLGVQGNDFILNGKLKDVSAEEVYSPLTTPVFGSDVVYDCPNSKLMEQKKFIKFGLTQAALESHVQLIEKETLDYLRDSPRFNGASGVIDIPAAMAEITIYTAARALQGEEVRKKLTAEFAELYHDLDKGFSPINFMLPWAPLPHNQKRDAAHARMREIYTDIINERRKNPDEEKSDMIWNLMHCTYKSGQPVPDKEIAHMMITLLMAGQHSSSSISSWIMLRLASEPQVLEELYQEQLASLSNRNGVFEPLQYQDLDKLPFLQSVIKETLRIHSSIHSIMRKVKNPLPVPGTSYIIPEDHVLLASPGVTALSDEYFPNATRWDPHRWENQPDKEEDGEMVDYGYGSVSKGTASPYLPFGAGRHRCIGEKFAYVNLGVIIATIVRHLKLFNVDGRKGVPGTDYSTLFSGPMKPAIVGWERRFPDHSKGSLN
Nature of the series: Binding affinity to Aspergillus fumigatus CYP51 by spectral titration method. Conditions: read-out: Kd(app). A digest of the protocol:
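Purified CYP51 at 0.5 μM in 5 cm path cuvettes, titrated from 0.2 mM DMSO stocks over 0.1–0.8 μM ligand. Type II red shift of the Soret band (417 to 424 nm) followed as ΔA (Amax−Amin) in difference spectra. Kd obtained by fitting to the quadratic tight-binding equation using total ligand and enzyme concentrations.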

Series [5] in a line: Half life in human liver microsomes at 1 uM preincubated for 5 mins followed by NADPH addition measured up to 45 mins by LC-MS/MS analysis. The conditions noted are these: 0.75 h. In kind it is ADME, microsome. In outline:
(§1)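 Pooled liver microsomes (0.5 mg/mL; male CD-1 mouse, male Sprague Dawley rat, or mixed-gender human) with 1 μM compound in 100 mM potassium phosphate pH 7.4, 3 mM MgCl2, 37 °C with shaking. 5 min preincubation, then 1 mM NADPH. Aliquots at 0, 3, 7, 15, 25, 45 min quenched in cold CH3CN with carbamazepine internal standard, then LC/MS/MS. Triplicate; T1/2 = ln2/k from the slope of ln % remaining versus time.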

Series [6] in a line: Half life in Sprague-Dawley rat liver microsomes at 1 uM preincubated for 5 mins followed by NADPH addition measured up to 45 mins by LC-MS/MS analysis. The conditions noted are these: 0.75 h. Format: ADME, microsome. In outline:
as §1

The nature of series [7]: Half life in CD-1 mouse liver microsomes at 1 uM preincubated for 5 mins followed by NADPH addition measured up to 45 mins by LC-MS/MS analysis. In kind it is ADME, microsome. Conditions: 0.75 h. A digest of the protocol: as §1
Series [8] in a line: in vitro. Conditions: human, liver microsomes. For orientation: Microsomes from liver hold many membrane-bound enzymes, among them those of drug oxidation.
Series [9] is described as follows: in vitro. The conditions noted are these: human, liver microsomes. The source holds these as a separate data set.
The nature of series [10]: in vitro. Conditions: Sprague-Dawley, rat, liver microsomes.
Series [11] in a line: in vitro. Conditions: Sprague-Dawley, rat, liver microsomes. The source holds these as a separate data set.
The nature of series [12]: in vitro. The conditions noted are these: CD-1, mouse, liver microsomes.
Series [13] can be described thus: in vitro. The conditions noted are these: CD-1, mouse, liver microsomes. This is another data set of the same source.
The subject of series [14] is Aspergillus fumigatus. Nature of the series: Antifungal activity against Aspergillus fumigatus 1022 after 48 hrs by CLSI M38-A2 protocol based assay. In kind it is functional. The conditions noted are these: Aspergillus fumigatus, 1022, 48 h; read-out: MIC100.
The subject of series [15] is Aspergillus fumigatus. Nature of the series: Antifungal activity against Aspergillus fumigatus 32820 after 48 hrs by CLSI M38-A2 protocol based assay. In kind it is functional. The conditions noted are these: Aspergillus fumigatus, 32820, 48 h; read-out: MIC100.
The subject of series [16] is Aspergillus fumigatus. Nature of the series: Antifungal activity against Aspergillus fumigatus MYA626 after 48 hrs by CLSI M38-A2 protocol based assay. Conditions: MYA626, 48 h, read-out: MIC100. In kind it is functional.
The subject of series [17] is Aspergillus fumigatus. Nature of the series: Antifungal activity against Aspergillus fumigatus after 48 hrs.

Lanosterol 14-alpha demethylase (Candida albicans (strain SC5314 / ATCC MYA-2876) (Yeast), UniProt P10613), sequence (P10613 whole entry): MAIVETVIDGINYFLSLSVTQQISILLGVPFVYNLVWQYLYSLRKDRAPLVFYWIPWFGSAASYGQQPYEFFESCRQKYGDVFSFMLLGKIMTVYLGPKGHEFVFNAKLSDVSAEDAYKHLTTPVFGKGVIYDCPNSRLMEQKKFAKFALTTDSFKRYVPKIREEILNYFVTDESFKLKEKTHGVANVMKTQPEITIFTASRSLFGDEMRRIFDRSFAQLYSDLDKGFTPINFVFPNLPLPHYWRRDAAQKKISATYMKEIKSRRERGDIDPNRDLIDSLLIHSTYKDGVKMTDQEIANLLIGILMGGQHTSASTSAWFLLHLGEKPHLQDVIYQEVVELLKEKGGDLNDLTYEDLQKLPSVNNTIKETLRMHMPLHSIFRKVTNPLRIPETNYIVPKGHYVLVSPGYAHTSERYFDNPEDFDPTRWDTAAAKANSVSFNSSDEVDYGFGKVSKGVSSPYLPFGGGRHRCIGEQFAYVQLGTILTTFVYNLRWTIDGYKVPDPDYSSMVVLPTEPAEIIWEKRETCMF

`O=C(N[C@@H](Cn1ccnc1)c1ccc(Cl)cc1Cl)c1ccc(-c2nnc(-c3cc(F)cc(-c4ccccn4)c3)o2)cc1`: the inhibition at 0.75 µM in series [1] was determined as 87%. Further, the inhibition in series [2] was 80%. For the same compound, in series [3], the logP was found to be 5.49. In addition, the Kd in series [4] is 61 nM. For the same compound, the t1/2 came out at 0.217 h in series [5], 1.3 h in series [6] and 1.65 h in series [7]. Further, the CLint scaled at 0.75 h, 1 µM was determined as 96.6 mL/min/kg in [8], 36 mL/min/kg in series [10] and 55 mL/min/kg in series [12]. The CLhep predicted at 0.75 h, 1 µM in series [9] is 17.3 mL/min/kg; in series [11], 24 mL/min/kg; in series [13], 34 mL/min/kg.
With `O=C(N[C@@H](Cn1ccnc1)c1ccc(Cl)cc1Cl)c1ccc(-c2nnc(-c3ccc(C(F)(F)F)c(F)c3)o2)cc1`, in series [1], the inhibition at 0.75 µM is 89%. Also, the inhibition in series [2] worked out at 65%. Moreover, in [3], the logP was determined as 5.65. Also, the Kd in series [4] came out at 55 nM. The t1/2 in series [5] turned out to be 3.43 h; in series [6] it was 1.28 h; in series [7], 1.53 h. Moreover, the results for the MIC in series [14], in series [15] and in [16] were 0.19 µg/mL (≈ 0.322 µM), 0.09 µg/mL (≈ 0.152 µM) and 0.39 µg/mL (≈ 0.661 µM), respectively. Also, the CLint scaled at 0.75 h, 1 µM worked out at 6.06 mL/min/kg in series [8], 36 mL/min/kg in series [10] and 60 mL/min/kg in series [12]. Moreover, the CLhep predicted at 0.75 h, 1 µM in series [9] was 4.07 mL/min/kg; in series [11], 24 mL/min/kg; in [13], 36 mL/min/kg.
As to `O=C(N[C@@H](Cn1ccnc1)c1ccc(Cl)cc1Cl)c1ccc(-c2nnc(-c3ccc(F)c(F)c3)o2)cc1`, the inhibition in [2] is 58%. In [3], this compound gave a logP of 4.88. Also, the Kd in [4] is 57 nM. The t1/2 is 2.77 h in series [5], 1.52 h in series [6] and 1.63 h in series [7]. Moreover, the MIC in series [14] amounted to 0.29 µg/mL (≈ 0.537 µM); in series [15], 0.08 µg/mL (≈ 0.148 µM); in series [16], 0.78 µg/mL (≈ 1.44 µM). In addition, the CLint scaled at 0.75 h, 1 µM in series [8] came to 7.53 mL/min/kg; in [10], 31 mL/min/kg; in [12] it was 55 mL/min/kg. The CLhep predicted at 0.75 h, 1 µM in series [9] was 5.54 mL/min/kg; in series [11], 21 mL/min/kg; in series [13], 34 mL/min/kg.
For the compound `O=C(N[C@@H](Cn1ccnc1)c1ccc(Cl)cc1Cl)c1ccc(-c2nnc(-c3ccc(OCC(F)(F)F)cc3F)o2)cc1`, the inhibition at 0.75 µM in series [1] amounted to 94%. For the same compound, the inhibition in series [2] turned out to be 82%. Moreover, in [3], the logP is 5.58. Moreover, the Kd in series [4] was 20 nM. In addition, the t1/2 in series [5] was found to be 1.27 h; in series [7], 1.03 h. Moreover, the results for the MIC in series [14], in series [15] and in series [16] were 0.19 µg/mL (≈ 0.306 µM), 0.06 µg/mL (≈ 0.0967 µM) and 0.39 µg/mL (≈ 0.629 µM), respectively. The values for the CLint scaled at 0.75 h, 1 µM in [8], in series [10] and in series [12] were 16.5 mL/min/kg, 64 mL/min/kg and 88 mL/min/kg, respectively. Besides, the CLhep predicted at 0.75 h, 1 µM in series [9] is 9.24 mL/min/kg; in series [11], 34 mL/min/kg; in [13], 44 mL/min/kg.
Turning to `O=C(N[C@@H](Cn1ccnc1)c1ccc(Cl)cc1Cl)c1ccc(-c2nnc(-c3cc(F)cc(-c4ncncc4F)c3)o2)cc1`, in [1], the inhibition at 0.75 µM came out at 92%. In series [2], the inhibition amounted to 57%. Besides, the logP in series [3] was found to be 5.05. In addition, in [4], the Kd came to 132 nM. Moreover, the t1/2 in series [5] amounted to 1.4 h; in series [7] it was 0.867 h. Further, the MIC in [14] amounted to 0.48 µg/mL (≈ 0.776 µM); in series [15] it was 0.19 µg/mL (≈ 0.307 µM); in series [16], 0.78 µg/mL (≈ 1.26 µM). Besides, the CLint scaled at 0.75 h, 1 µM was found to be 14.9 mL/min/kg in series [8], 27 mL/min/kg in [10] and 104 mL/min/kg in series [12]. The CLhep predicted at 0.75 h, 1 µM in series [9] is 8.37 mL/min/kg; in [11], 19.5 mL/min/kg; in [13], 48.3 mL/min/kg.
Regarding `C[C@@H](c1ncncc1F)[C@](O)(Cn1cncn1)c1ccc(F)cc1F` [VORICONAZOLE], in series [4], the Kd came to 56 nM. The compound also showed an MIC in [17] of 0.7 µg/mL (≈ 2 µM).

Usually inhibition stands for the relative decrease from the control value, in per cent. A word on the logP: it is the decadic logarithm of the partition coefficient of the neutral form, usually between octanol and water. High values mean a more lipophilic compound, low ones a more hydrophilic compound. In general, CLint scaled refers to a measure of how fast metabolising enzymes remove a compound, apart from limits set by blood flow. A low value points to slow turnover.
